High-throughput results from PubChem.
Only some compounds are listed: those with a hit (about 2% of all), similar ones and a draw of the others.
NR2E3 ag-1: NR2E3 agonists in two-hybrid cells, primary screen, cell-based, luminescence, CHO-S, Gal4-NCOR/VP16-NR2E3; 360,000 tested, 0.35% active; AID 602229, 2012; luciferase; inhibition of corepressor binding, % at 3.98 µM; Photoreceptor-specific nuclear receptor (Homo sapiens), Q9Y5X4;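 active = inhibition above the mean of all tested compounds plus 3 SD, cut at about 70% in these data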;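 note: higher means lower luciferase signal from less NR2E3 corepressor binding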
Target sequence (Q9Y5X4 whole entry, looked up, the tested form may be a part): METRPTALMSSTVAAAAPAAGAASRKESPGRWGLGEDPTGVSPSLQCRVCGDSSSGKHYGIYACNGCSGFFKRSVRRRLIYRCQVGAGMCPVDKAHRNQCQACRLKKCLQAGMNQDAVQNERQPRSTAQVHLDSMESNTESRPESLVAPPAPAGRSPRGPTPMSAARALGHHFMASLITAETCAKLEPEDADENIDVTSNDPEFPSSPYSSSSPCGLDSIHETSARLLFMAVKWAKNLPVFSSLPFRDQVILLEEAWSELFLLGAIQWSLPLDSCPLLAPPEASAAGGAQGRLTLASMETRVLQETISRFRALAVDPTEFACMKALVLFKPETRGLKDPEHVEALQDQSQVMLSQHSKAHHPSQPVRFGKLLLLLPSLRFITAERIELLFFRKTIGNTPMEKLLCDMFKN
NR2E3 ag-2: inhibitors of NR2E3-RetCOR corepressor binding, primary screen, NR2E3 agonist project, biochemical, TR-FRET, GST-NR2E3, biotin-RetCOR | AID 2300, 2010 | Photoreceptor-specific nuclear receptor (Homo sapiens), Q9Y5X4 | 1536-well | 320,000 tested, 0.12% active | inhibition of corepressor binding, % at 4.78 µM;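 active = percent inhibition above the cutoff of mean plus 3 SD of all tested compounds, set per screening campaign, cut at about 20% in these data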
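Material: NR2E3–RetCOR corepressor complex / Amount: 1.35 nM GST-NR2E3 / Medium: Tris pH 7.5 / Compound: single nominal compound dose of 4.8 µM / Incubation: 5 h at 4 °C / Technique: TR-FRET, Eu(K)-anti-GST donor, streptavidin-D2 acceptor, ex 340, em 617/671 nm / Read-out basis: percent loss of FRET ratio relative to control wells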
Myeloid diff MLP: induction of myeloid progenitor differentiation, primary screen, cell-based, flow cytometry, MLPCN library; ER-HoxA9 myeloid progenitors, lysozyme-GFP differentiation; calls only at 10 µM; 360,000 tested, 1% active;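 active = normalized GFP-positive differentiation at or above the plate's own cutoff, the solvent-only control mean plus 3 SD; inconclusive = no clear call, values can overlap the other calls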;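 note: cells exposed to compound for four days before flow analysis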
T cell HTS: modulators of CD8 T cell-vesicle binding, primary screen, mouse 2C CD8+ T cells, flow cytometry; 330,000 tested, 0.068% active; response (vesicle binding), % at 7 µM; 2C CD8+ T cell-vesicle binding; hits give low values; AID 2052, 2009;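 active = response, share of CD8 T cells binding vesicles, and their 90th percentile fluorescence all below set limits, cut at about 80% in these data, passing the limit was not always enough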;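 note: values below 100% mean blocked vesicle binding to the CD8+ T cells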
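Read-out – percent CD8+ FL2 mean versus row control · System – murine 2C transgenic CD8+ T lymphocytes · Times – 1.5 h cell–vesicle binding at 37 °C, then 20 min icy labelling · Control set – naked vesicles low, QL9 vesicles with vehicle high · Detection – cytometric PE anti-B7-1 and Alexa647 anti-CD8 signals after 1% paraformaldehyde fixation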
FXN GAA850 act: FXN promoter activators, primary screen, cell-based, luciferase luminescence, HEK293 lucGAA850; HEK293 lucGAA850 FXN promoter luciferase reporter, 24 h; percent of 10 µM SAHA response; activation, % at 6 µM; 360,000 tested, 0.56% active; AID 540364, 2011;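 active = activation above the average of all compounds screened plus 3 SD, cutoff fixed separately per campaign, cut at about 7.5% in these data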
NR2E3 ag confirm: NR2E3 agonist confirmation in cells, cell-based, luminescence, CHO-S two-hybrid; shares compounds with NR2E3 ag-1; CHO-S mammalian two-hybrid NR2E3-NCOR, luciferase luminescence; inhibition, % at 3.98 µM; 2,300 tested, 51% active;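 active = average inhibition above a cutoff equal to the mean inhibition of all tested compounds plus one SD, cut at about 70% in these data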
VP16 counter: GAL4-VP16 reporter modulators, confirmation, counter-screen for NR2E3 agonist project, cell-based, luminescence, CHO-S, high throughput | shares compounds with NR2E3 ag-1 | CHO-S GAL4-VP16 luciferase reporter | inhibition, % at 3.98 µM | 2,300 tested, 29% active | AID 624379, 2012;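 active = mean inhibition above a cutoff equal to the average over all tested compounds plus one standard deviation, cut at about 70% in these data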;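 note: luciferase from a UAS reporter driven by GAL4-VP16 transactivation; higher means less reporter light so more repression of VP16 activity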
Each line names hits and unclear results; the compound was inactive in the other large screens (follow-up assays come after a bar, where shown).

CCN(CC(=O)Nc1c(F)cccc1F)C(=O)c1ccc(N2CCCCC2)c([N+](=O)[O-])c1	none | NR2E3 ag confirm inactive | VP16 counter inactive
Nc1cc(SCc2ccc(Cl)cc2Cl)ncn1	none (no result: NR2E3 ag-2, T cell HTS)
CCC(C)(C)c1ccc(Oc2ccc(N)cc2)cc1	none (no result: NR2E3 ag-2, T cell HTS) | NR2E3 ag confirm inactive | VP16 counter inactive
c1ccc2c(c1)CCN(c1ncnc3c1[nH]c1ccccc13)C2	NR2E3 ag-1 89 | NR2E3 ag confirm 95 | VP16 counter 88
CCC1Sc2ccc(S(=O)(=O)Nc3ccc(OC)c(OC)c3)cc2NC1=O (configuration not stated)	NR2E3 ag-1 88 | NR2E3 ag confirm 81 | VP16 counter inactive
CCOc1ccc(C(=O)O/N=C(\N)c2ccccn2)cc1	none (no result: NR2E3 ag-2) | NR2E3 ag confirm inactive | VP16 counter inactive
Cc1csc(NC(=O)CSCC(=O)O)c1-c1nc2ccccc2s1	none | NR2E3 ag confirm inactive | VP16 counter inactive
CCOC(=O)C1CCCCN1C(=O)c1cc2ccc(OC)cc2c2cc(OC)c(OC)cc12 (configuration not stated)	none (no result: NR2E3 ag-2, T cell HTS)
Cc1noc(/C=C/c2cccnc2)c1[N+](=O)[O-]	none
CCCC(=O)N1CCN(c2ccc(NC(=O)c3ccc([N+](=O)[O-])o3)cc2)CC1	Myeloid diff MLP inconclusive (no result: NR2E3 ag-2, T cell HTS) | NR2E3 ag confirm inactive | VP16 counter inactive
CCCNc1nc(N)nc(-c2cc(Cl)ccc2OC)n1	none
CCOC(=O)C1CCN(C(=O)C2CCCN(S(=O)(=O)c3ccc(OCC)c(Cl)c3)C2)CC1 (configuration not stated)	none | NR2E3 ag confirm inactive | VP16 counter inactive
CCc1c(C)nc2nc(SCc3ccccc3Cl)[nH]n2c1=O	none | NR2E3 ag confirm 84.2 | VP16 counter inactive
c1ccc(-c2nc(-c3ccncc3)no2)cc1	none
COc1cc(-c2coc3c(C(=O)NCc4ccc(OC)c(OC)c4)cccc23)ccc1O	Myeloid diff MLP inconclusive (no result: NR2E3 ag-2, T cell HTS) | NR2E3 ag confirm inactive | VP16 counter inactive
CCOC(=O)c1cc(N)cc([N+](=O)[O-])c1	none
OC1(c2cccc(C(F)(F)F)c2)CCN(c2ncnc3c2[nH]c2ccccc23)CC1	none | NR2E3 ag confirm inactive | VP16 counter inactive
c1csc(CNc2ccc3c(c2)OCCO3)c1	none | NR2E3 ag confirm inactive | VP16 counter inactive
COc1ccc(C=NNC(=S)NC23CC4CC(CC(C4)C2)C3)cc1OC	none (no result: NR2E3 ag-2, T cell HTS) | NR2E3 ag confirm inactive | VP16 counter inactive
COc1cnc(-c2ccccn2)nc1Oc1cccc(Cl)c1	none | NR2E3 ag confirm inactive | VP16 counter inactive
CC(=NNC(=S)Nc1cccc(C)c1)c1ccccn1	Myeloid diff MLP inconclusive (no result: NR2E3 ag-2, T cell HTS) | NR2E3 ag confirm inactive | VP16 counter inactive
C=C(C)COc1ccc(-c2nc(N)ncc2-c2ccc(Cl)cc2)c(O)c1	none
C/C(=N\NC(=S)Nc1cccc(C)c1)c1ccccc1	NR2E3 ag-1 71 | NR2E3 ag confirm inactive | VP16 counter inactive
O=C(Nc1ccc(Oc2ccccc2)cc1)c1csc([C@H]2C[C@H](O)[C@@H](CO)O2)n1	none (no result: NR2E3 ag-2, T cell HTS) | NR2E3 ag confirm 78 | VP16 counter inactive
COC(=O)c1ccc2nc(-c3ccco3)c(Cc3ccccc3)n2c1	none (no result: NR2E3 ag-2, T cell HTS, FXN GAA850 act)
CCOc1ccccc1N1CC(C(=O)N(Cc2nnc(-c3ccccc3Cl)o2)C2CC2)CC1=O (configuration not stated)	none
CCOc1ccc(CN(C)c2ccc(S(=O)(=O)N3CCN(C)CC3)cc2[N+](=O)[O-])cc1OC	none | NR2E3 ag confirm 77.6 | VP16 counter inactive
COc1cccc(C(=O)NCc2ccco2)c1	none
C[C@H](CO)N1C[C@H](C)[C@@H](CN(C)C(=O)c2ccc3ccn(C)c3c2)OCc2cn(nn2)CCCC1=O	none (no result: NR2E3 ag-2, T cell HTS)
Cc1ccc(NC(=O)COc2cccc(-n3cnnn3)c2)cc1[N+](=O)[O-]	Myeloid diff MLP inconclusive
O=C(OCc1ccccc1)N(CCCCN(CCCNCc1ccccc1)C(=O)OCc1ccccc1)CCCNCc1ccccc1	Myeloid diff MLP inconclusive (no result: NR2E3 ag-2, T cell HTS) | NR2E3 ag confirm inactive | VP16 counter inactive
CN(CC(=O)Nc1ccc(Cl)c(C(F)(F)F)c1)C(=O)c1ccc(N2CCOCC2)c([N+](=O)[O-])c1	none | NR2E3 ag confirm inactive | VP16 counter inactive
CCC1Sc2ccc(S(=O)(=O)Nc3ccc(OC)cc3)cc2NC1=O (configuration not stated)	none | NR2E3 ag confirm inactive | VP16 counter inactive
Cc1ccc(NS(=O)(=O)c2ccc(-n3cccn3)cc2)cc1C	none | NR2E3 ag confirm inactive | VP16 counter inactive
CCN(CC)C(=O)C1CCN(S(=O)(=O)c2ccc3oc4ccccc4c3c2)CC1	NR2E3 ag-1 77 | NR2E3 ag confirm inactive | VP16 counter inactive
CC1(Cc2cc(Cl)ccc2C(F)(F)F)C(=O)Nc2ccc(OC(F)(F)F)cc21 (configuration not stated)	none (no result: NR2E3 ag-2, T cell HTS)
O=C(C1CCC(=O)N(C2CC2)C1)N1CCC(Oc2cccc(F)c2)CC1 (configuration not stated)	none
CC[C@@]1(O)C(=O)OCc2c1cc1n(c2=O)Cc2cc3c(N)cccc3nc2-1	NR2E3 ag-1 81.9, Myeloid diff MLP inconclusive | NR2E3 ag confirm 87.6 | VP16 counter inactive
Cc1ccc(C(=O)NNC2=Nc3cccc4cccc2c34)cc1	none
CN(C)CC1CC/C(=C\c2ccc(O)cc2)C1=O (configuration not stated)	Myeloid diff MLP inconclusive (no result: NR2E3 ag-2, T cell HTS)
Fc1ccc(NC(=S)N2CCCN(c3ccc(C(F)(F)F)cn3)CC2)c(F)c1	none | NR2E3 ag confirm 91 | VP16 counter 77
CN(C)S(=O)(=O)c1cccc(COc2ncnc3c(Cl)cc(Cl)cc23)c1	none
Nc1nc(-c2ccccc2)nn1C(=O)Cc1ccccc1	NR2E3 ag-1 82 | NR2E3 ag confirm inactive | VP16 counter inactive
CC(C)COC(=O)NCCOC(=O)Nc1cccc(Cl)c1	NR2E3 ag-1 73 | NR2E3 ag confirm 89 | VP16 counter 72
S=C(Nc1ccc(Br)cc1)Nc1ccc2c(c1)OCCO2	none | NR2E3 ag confirm inactive | VP16 counter inactive
O=C(CCCSc1nc2ccccc2[nH]1)NCc1ccccc1	none
